For one data set, the target named is T1, Aurora kinase A (Homo sapiens, UniProt O14965).
T1 sequence (O14965 whole entry): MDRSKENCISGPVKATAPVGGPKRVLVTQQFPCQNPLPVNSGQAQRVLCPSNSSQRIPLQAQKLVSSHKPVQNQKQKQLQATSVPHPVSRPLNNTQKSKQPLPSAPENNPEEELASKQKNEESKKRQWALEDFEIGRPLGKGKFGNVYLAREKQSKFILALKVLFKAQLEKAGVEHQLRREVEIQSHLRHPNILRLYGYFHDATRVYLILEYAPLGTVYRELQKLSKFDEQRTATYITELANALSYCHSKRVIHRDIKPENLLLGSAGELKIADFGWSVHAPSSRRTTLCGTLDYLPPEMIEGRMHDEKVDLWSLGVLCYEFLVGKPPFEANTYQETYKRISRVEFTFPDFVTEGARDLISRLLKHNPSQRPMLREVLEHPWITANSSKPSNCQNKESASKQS
Description: Inhibition of human recombinant AurKA after 4 hrs by ADP-Glo assay.

Data set [1] deals with T2, Receptor-interacting serine/threonine-protein kinase 1 (Homo sapiens, UniProt Q13546).
T2 sequence (Q13546 whole entry): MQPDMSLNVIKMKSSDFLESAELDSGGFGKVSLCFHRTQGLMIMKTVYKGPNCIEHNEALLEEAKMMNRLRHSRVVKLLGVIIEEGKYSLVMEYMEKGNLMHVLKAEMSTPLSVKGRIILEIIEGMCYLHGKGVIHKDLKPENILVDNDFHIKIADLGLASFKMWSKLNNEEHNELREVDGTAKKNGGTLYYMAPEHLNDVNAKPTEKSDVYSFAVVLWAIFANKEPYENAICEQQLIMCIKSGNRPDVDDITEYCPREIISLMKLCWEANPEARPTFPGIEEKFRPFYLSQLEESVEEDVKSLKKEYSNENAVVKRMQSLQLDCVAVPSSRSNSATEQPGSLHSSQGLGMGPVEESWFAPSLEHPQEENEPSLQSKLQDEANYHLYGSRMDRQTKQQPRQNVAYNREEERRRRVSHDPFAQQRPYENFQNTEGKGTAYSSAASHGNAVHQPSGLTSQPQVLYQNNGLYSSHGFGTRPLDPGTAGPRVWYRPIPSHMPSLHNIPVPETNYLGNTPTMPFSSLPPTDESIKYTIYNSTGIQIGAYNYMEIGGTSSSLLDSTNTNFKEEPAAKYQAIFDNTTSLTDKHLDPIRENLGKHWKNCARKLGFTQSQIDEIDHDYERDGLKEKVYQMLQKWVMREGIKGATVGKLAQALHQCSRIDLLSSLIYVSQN
Description: Inhibition of human recombinant RIPK1 after 4 hrs by ADP-Glo assay. (In general: In ADP-Glo the light output rises with the ADP produced.)

Data set [2] relates to Aurk (Aurora kinase). Kind of data set: Inhibition of Aurk in mouse L929sA cells transfected with human Fas assessed as increase in nuclear area at 3 uM after 24 hrs in presence of TNF by Hoechst 33342 staining-based microscopic assay relative to control. In kind it is cell-based.
The next data set deals with Mus musculus. Kind of data set: Protection against TNF-induced hypothermia in TNF-induced SIRS C57BL/6J mouse model at 50 mg/kg administered via oral gavage treated 1.5 hrs prior to TNF challenge by thermometric analysis. It counts as functional, organism-based. In a few lines:
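Mice were dosed orally by gavage at 50 mg/kg, 1.5 h before challenge with murine TNF (mTNF).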

The target of another data set is Aurora kinase B (Homo sapiens, UniProt Q96GD4). Description: Inhibition of human recombinant AurKB after 4 hrs by ADP-Glo assay.
Chain of Aurora kinase B (Q96GD4 whole entry): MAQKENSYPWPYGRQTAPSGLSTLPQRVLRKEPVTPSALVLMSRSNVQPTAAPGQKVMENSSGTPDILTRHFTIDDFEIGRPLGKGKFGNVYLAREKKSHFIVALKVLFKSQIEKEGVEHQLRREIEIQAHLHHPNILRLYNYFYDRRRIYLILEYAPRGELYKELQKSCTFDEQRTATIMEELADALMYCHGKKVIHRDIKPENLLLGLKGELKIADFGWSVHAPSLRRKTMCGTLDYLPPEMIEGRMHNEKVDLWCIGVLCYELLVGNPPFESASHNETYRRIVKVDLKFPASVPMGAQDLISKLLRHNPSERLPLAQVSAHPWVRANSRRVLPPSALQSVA
Data set [3] can be described thus: Inhibition of Aurk mouse L929sA cells transfected with human Fas assessed as reduction in cell growth after 24 hrs in presence of TNF by Hoechst 33342 staining-based microscopic assay. In a few lines: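 L929sAhFAS cells exposed to compound; total cell number is counted after 24 h. IC50 is fitted from a dose–response curve of cell growth.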
Data set [4] can be described thus: Inhibition of Aurk mouse L929sA cells transfected with human Fas assessed as increase in nuclear area after 24 hrs in presence of TNF by Hoechst 33342 staining-based microscopic assay. In a few lines:
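L929sAhFAS cells treated with compound; mean nuclear area is measured and fitted as a sigmoidal dose–response curve.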

The test system of data set [5] is Aurk (Aurora kinase). Description: Inhibition of Aurk in mouse L929sA cells transfected with human Fas assessed as reduction in cell growth at 3 uM after 24 hrs in presence of TNF by Hoechst 33342 staining-based microscopic assay relative to control.
Data set [6] deals with T3, Receptor-interacting serine/threonine-protein kinase 1 (Mus musculus) (UniProt Q60855).
T3 sequence (whole entry): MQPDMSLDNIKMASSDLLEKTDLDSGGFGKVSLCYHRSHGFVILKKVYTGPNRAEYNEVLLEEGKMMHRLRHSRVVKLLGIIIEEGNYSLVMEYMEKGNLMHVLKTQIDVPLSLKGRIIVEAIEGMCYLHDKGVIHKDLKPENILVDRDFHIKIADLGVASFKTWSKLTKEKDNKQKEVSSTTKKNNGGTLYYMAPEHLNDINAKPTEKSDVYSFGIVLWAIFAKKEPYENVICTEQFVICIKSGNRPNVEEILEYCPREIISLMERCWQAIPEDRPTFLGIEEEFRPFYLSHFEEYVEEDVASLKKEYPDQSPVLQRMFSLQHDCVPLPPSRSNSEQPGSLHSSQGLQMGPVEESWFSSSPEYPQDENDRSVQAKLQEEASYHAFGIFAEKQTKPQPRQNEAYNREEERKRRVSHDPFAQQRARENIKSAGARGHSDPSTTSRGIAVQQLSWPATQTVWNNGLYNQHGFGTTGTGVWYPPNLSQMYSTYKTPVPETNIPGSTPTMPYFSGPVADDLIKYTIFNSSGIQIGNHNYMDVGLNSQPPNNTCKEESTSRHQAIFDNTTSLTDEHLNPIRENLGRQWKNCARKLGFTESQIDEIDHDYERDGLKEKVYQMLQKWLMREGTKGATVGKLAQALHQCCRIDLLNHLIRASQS
Description: Inhibition of RIPK1 in mouse L929sA cells transfected with human Fas assessed as inhibition in TNF-induced necroptosis at 3 uM pretreated for 0.5 hrs followed by TNF and zVAD.fmk addition measured after 3 hrs by Hoechst 33342/propidium iodide staining-based assay relative to control. In kind it is cell-based.

For data set [7], the target named is T3, Receptor-interacting serine/threonine-protein kinase 1 (Mus musculus). Description: Inhibition of RIPK1 in mouse L929sA cells transfected with human Fas assessed as inhibition in TNF-induced necroptosis at 3 uM pretreated for 24 hrs followed by TNF and zVAD.fmk addition measured after 3 hrs by Hoechst 33342/propidium iodide staining-based assay relative to control. It counts as cell-based.

Active and inactive are the calls of the source. The calls are words filed in the database; no cut-off is given here.

By IC50 is commonly meant the concentration at which inhibition is half-maximal. The term inhibition denotes the percentage by which the read-out fell short of the control.

With `Cc1cc(Nc2cc(N3CCN(C)CC3)nc(Nc3ccc(NC(=O)C4CC4)cc3)n2)n[nH]1`, the IC50 at Aurora kinase A was 293 nM; in data set [1], 178 nM; at Aurora kinase B, 1340 nM; in data set [3] it was above 3000 nM; in data set [4], above 3000 nM. In addition, the inhibition at 24 h, 3 µM with Aurk (Aurora kinase) [2] and in the data set with Aurk (Aurora kinase) [5] was below 50% each time. Moreover, in the data set with Mus musculus, the outcome was Active.
With `Cc1cc(Nc2nc(Sc3ccc(NC(=O)C4CCCCC4)cc3)nc(N3CCN(C)CC3)n2)n[nH]1`, the IC50 was found to be 210 nM on Aurora kinase A; 2470 nM in data set [1]; 229 nM at Aurora kinase B; 330 nM in data set [3]; 400 nM in data set [4]. The inhibition in data set [6] and in [7] was below 50% in each case.
